Data taken from ChEMBL document CHEMBL1132940, “Pharmacophore/receptor models for GABA(A)/BzR subtypes (alpha1beta3gamma2, alpha5beta3gamma2, and alpha6beta3gamma2) via a comprehensive ligand-mapping approach” (J Med Chem, 2000).

What was measured:
[1] = molecular target: GABA-A receptor; alpha-6/beta-3/gamma-2 (Homo sapiens, UniProt P18507+P28472+Q16445); test: Binding affinity for human recombinant gamma-aminobutyric-acid (GABA) A receptor alpha-6-beta-3-gamma-2; assay type: protein-complex assay
Sequence of GABA-A receptor; alpha-6/beta-3/gamma-2 (Q16445 whole entry, one chain of several): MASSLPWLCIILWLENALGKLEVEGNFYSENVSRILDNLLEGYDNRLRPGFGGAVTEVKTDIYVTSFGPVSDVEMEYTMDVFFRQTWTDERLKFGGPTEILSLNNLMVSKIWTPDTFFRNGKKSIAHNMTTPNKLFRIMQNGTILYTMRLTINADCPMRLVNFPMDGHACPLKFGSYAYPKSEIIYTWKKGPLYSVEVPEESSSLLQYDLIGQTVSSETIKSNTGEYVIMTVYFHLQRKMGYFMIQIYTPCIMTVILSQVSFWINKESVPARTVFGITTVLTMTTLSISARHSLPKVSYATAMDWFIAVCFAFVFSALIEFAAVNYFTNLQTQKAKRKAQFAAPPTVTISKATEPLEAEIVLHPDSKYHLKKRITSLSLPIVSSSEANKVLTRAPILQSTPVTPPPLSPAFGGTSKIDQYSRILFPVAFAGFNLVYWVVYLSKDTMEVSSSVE
Outline: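 Ltk⁻ cells expressing human α6β3γ2 were harvested by scraping into PBS, centrifuged at 3000g and resuspended in 10 mM KH₂PO₄/100 mM KCl (pH 7.4). Incubation was 1 h at 4 °C with filter harvest and scintillation counting.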

[2] = molecular target: T1, GABA-A receptor; alpha-3/beta-3/gamma-2 (Homo sapiens, UniProt P18507+P28472+P34903); test: Binding affinity for human recombinant gamma-aminobutyric-acid (GABA) A receptor alpha-3-beta-3-gamma-2; assay type: protein-complex assay
T1 sequence (P18507 whole entry): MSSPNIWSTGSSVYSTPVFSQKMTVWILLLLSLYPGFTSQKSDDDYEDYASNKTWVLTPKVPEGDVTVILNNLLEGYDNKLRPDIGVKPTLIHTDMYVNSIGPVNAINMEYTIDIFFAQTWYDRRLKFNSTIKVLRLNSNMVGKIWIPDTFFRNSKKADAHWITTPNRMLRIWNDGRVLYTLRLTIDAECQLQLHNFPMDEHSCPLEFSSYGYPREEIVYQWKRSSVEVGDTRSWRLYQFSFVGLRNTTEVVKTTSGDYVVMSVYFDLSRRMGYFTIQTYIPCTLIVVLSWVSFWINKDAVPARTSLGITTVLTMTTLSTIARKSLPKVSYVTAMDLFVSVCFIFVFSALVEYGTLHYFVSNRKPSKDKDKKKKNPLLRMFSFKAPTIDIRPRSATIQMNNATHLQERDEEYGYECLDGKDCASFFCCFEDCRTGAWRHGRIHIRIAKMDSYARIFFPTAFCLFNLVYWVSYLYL
T1 sequence (P28472 whole entry): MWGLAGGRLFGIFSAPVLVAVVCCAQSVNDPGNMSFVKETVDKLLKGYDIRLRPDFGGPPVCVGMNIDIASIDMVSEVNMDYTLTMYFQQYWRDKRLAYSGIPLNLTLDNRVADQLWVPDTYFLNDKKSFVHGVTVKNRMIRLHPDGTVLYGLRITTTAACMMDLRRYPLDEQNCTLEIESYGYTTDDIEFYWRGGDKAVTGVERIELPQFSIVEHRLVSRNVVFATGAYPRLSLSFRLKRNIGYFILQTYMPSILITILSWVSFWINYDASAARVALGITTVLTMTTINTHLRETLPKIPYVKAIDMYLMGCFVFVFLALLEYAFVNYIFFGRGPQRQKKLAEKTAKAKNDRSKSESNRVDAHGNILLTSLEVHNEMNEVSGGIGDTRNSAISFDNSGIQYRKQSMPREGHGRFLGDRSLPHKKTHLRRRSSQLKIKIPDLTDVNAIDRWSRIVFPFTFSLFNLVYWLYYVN
T1 sequence (P34903 whole entry): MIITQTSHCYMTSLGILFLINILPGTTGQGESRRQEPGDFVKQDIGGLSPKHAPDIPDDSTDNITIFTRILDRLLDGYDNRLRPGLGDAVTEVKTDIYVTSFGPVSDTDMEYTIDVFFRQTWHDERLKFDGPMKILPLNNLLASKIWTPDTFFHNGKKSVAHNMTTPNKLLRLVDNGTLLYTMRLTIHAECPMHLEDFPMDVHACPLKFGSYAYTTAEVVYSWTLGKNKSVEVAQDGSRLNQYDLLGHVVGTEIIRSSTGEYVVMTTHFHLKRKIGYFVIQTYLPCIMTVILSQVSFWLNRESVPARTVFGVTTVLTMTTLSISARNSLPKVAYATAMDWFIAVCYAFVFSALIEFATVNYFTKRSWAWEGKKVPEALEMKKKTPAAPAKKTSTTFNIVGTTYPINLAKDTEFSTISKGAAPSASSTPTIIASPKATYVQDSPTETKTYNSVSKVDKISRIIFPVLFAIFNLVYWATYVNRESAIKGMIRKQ

[3] = molecular target: T2, GABA-A receptor; alpha-5/beta-3/gamma-2 (Homo sapiens, UniProt P18507+P28472+P31644); test: Binding affinity for human recombinant gamma-aminobutyric-acid (GABA) A receptor alpha-5-beta-3-gamma-2; assay type: protein-complex assay
T2 sequence (P18507 whole entry): T1 sequence (P18507 whole entry)
T2 sequence (P28472 whole entry): T1 sequence (P28472 whole entry)
T2 sequence (P31644 whole entry): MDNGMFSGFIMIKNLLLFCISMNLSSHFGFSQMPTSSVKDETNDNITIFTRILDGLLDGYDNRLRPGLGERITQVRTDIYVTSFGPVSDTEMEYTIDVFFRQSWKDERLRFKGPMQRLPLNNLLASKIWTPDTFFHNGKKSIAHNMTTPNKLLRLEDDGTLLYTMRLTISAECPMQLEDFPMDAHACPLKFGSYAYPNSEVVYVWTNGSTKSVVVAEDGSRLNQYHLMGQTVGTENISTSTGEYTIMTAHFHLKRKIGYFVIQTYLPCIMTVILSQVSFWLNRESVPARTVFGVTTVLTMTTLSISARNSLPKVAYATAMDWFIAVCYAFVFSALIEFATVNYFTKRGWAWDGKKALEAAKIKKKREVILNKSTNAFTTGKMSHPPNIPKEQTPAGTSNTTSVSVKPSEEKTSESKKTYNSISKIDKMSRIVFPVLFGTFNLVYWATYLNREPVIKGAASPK

[4] = molecular target: T3, GABA-A receptor; alpha-2/beta-3/gamma-2 (Homo sapiens, UniProt P18507+P28472+P47869); test: Binding affinity to human recombinant gamma-aminobutyric-acid (GABA) A receptor alpha-2-beta-3-gamma-2; assay type: protein-complex assay
T3 sequence (P18507 whole entry): T1 sequence (P18507 whole entry)
T3 sequence (P28472 whole entry): T1 sequence (P28472 whole entry)
T3 sequence (P47869 whole entry): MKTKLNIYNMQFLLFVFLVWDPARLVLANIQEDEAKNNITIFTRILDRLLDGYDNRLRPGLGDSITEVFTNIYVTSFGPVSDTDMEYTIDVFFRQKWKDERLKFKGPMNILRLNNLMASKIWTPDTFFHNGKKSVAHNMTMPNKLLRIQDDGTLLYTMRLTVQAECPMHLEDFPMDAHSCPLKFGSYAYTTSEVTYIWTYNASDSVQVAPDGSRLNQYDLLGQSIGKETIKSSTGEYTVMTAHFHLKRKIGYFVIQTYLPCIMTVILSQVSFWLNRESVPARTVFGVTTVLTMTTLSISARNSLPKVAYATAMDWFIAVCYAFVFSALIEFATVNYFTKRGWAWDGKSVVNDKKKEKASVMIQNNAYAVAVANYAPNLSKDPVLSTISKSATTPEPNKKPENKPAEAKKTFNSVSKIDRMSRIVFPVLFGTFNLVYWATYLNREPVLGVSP

[5] = molecular target: T4, GABA-A receptor; alpha-1/beta-3/gamma-2 (Homo sapiens, UniProt P14867+P18507+P28472); test: Binding affinity for human recombinant gamma-aminobutyric-acid (GABA) A receptor alpha-1-beta-3-gamma-2; assay type: protein-complex assay
T4 sequence (P14867 whole entry): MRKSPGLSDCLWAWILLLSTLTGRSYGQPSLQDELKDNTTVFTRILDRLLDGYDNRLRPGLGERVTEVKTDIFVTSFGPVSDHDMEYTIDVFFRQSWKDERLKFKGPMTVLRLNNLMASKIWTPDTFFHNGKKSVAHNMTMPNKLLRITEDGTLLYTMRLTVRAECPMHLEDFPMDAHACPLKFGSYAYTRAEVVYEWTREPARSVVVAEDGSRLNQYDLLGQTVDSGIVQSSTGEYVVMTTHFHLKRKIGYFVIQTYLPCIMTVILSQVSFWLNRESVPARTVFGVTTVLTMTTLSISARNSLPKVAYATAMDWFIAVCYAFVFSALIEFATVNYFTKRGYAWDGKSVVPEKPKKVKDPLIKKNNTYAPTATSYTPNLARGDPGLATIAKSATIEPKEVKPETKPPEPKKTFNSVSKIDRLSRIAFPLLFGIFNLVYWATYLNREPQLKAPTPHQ
T4 sequence (P18507 whole entry): T1 sequence (P18507 whole entry)
T4 sequence (P28472 whole entry): T1 sequence (P28472 whole entry)

[6] = Selectivity ratio of alpha1 beta-3 gamma2 GABA A / BzR and alpha5 beta-3 gamma2 GABA A / BzR

Structure (SMILES)	Ki [1] [nM]	Ki [2] [nM]	Ki [3] [nM]	Ki [4] [nM]	Ki [5] [nM]	Ratio [6]
COCc1c(SC#N)[nH]cc2nc3ccc(OCc4ccccc4)cc3c1-2	> 10000	58.8	159	82.6	25	–
O=C1C2C=Nc3ccccc3C2=NN1c1ccccc1 (stereo unspecified) [CGS-8216]	17	0.12	0.25	0.08	0.05	–
COC(=O)c1cc2c(cn1)[nH]c1ccc(NCc3ccccc3)cc12	> 10000	48.9	475	30.2	5.42	–
O=[N+]([O-])c1ccc2[nH]c3c[nH]c4c5ccccc5nc-4c3c2c1	> 10000	532	1560	500	244	–
c1ccc2c(c1)[nH]c1cnc3c4ccncc4[nH]c3c12	> 10000	30.5	240	23.8	3	–
C#Cc1ccc2ncc3c(=O)n(-c4ccccc4)[nH]c3c2c1	–	0.02	0.08	0.06	0.08	–
CC(C)(C)OC(=O)c1ncn2c1[C@@H]1CCCN1C(=O)c1c(Br)cccc1-2 [BRETAZENIL]	12.7	0.2	0.5	0.64	0.35	–
O=[N+]([O-])c1ccc2[nH]c3cnc([N+](=O)[O-])cc3c2c1	> 50000	–	314	83.1	12.9	–
CCCOc1ccc2[nH]c3cnc(C(=O)NN)c(COC)c3c2c1	> 300	400	108	422	46	–
N#CSc1ccc2[nH]c3cnc(SC#N)cc3c2c1	> 5000	–	2910	423	13.6	–
COc1ccc2ncc3c(=O)n(-c4ccccc4)[nH]c3c2c1	> 10	0.09	0.2	0.1	0.11	–
CCc1c(C(=O)NN)[nH]cc2nc3cc(OC)c(OC)cc3c1-2	> 3000	570	91.5	> 1000	896	–
CCCOc1ccc2c(c1)c1c(COC)c(C(=O)OCC)ncc1n2C	> 10000	164	161	105	25.6	–
c1ccc2c(c1)[nH]c1cnc3c4cccnc4[nH]c3c12	> 10000	16.3	200	11.5	2.2	–
c1ccc2c(c1)[nH]c1cnc3c(nc4ccccn43)c12	> 10000	284	> 3000	228	105	–
CC(C)c1nc(-c2ncn3c2CN(C)C(=O)c2c(Cl)cccc2-3)no1	227	1.16	1.54	2.08	0.4	–
COC(=O)c1cc2c3cc(NCc4ccc5ccccc5c4)ccc3nc-2c[nH]1	> 10000	271	814	205	30.7	–
Cc1nnc2n1-c1ccc(Cl)cc1C(c1ccccc1Cl)=NC2 [TRIAZOLAM]	> 10000	–	–	0.59	–	–
COc1ccc2c(c1)ncc1c(=O)n(-c3ccccc3)[nH]c12	2.03	1.26	0.84	1.31	1.34	–
COC(=O)c1cc2c3cc(NC4CCCCC4)ccc3nc-2c[nH]1	> 10000	14.4	316	17.4	2.39	–
O=C1CN=C(c2ccccc2[N+](=O)[O-])c2cc(Br)ccc2N1	> 3000	52	199	31	–	0.08
CCOC(=O)c1[nH]cc2nc3ccc(OC)cc3c-2c1CC	> 1000	2.8	1	2.9	1.6	–
CN1C(=O)CN=C(c2ccsc2)c2cc(Cl)ccc21	> 300	> 300	> 300	> 300	> 300	–
C#Cc1ccc(-n2[nH]c3c(cnc4ccccc43)c2=O)cc1	–	0.04	0.17	0.03	0.07	–
CCOC(=O)c1[nH]cc2nc3ccc(OCc4ccc5ccccc5c4)cc3c-2c1CC	> 10000	300	270	291	183	–
CN1Cc2c(C(=O)OC(C)(C)C)ncn2-c2ccc(N=[N+]=[N-])cc2C1=O	–	9.84	–	22.1	–	24.3
CN1C(=O)CN=C(c2ccco2)c2cc(Cl)ccc21	> 300	> 0.12	> 0.44	> 0.17	> 0.23	–
O=c1c2cnc3ccccc3c2[nH]n1-c1ccc(Br)cc1	40	0.25	1.3	0.21	0.18	–
COc1ccc2c(c1)[nH]c1c2ncc2[nH]c3ccccc3c21	> 10000	11	225	11.7	3.4	–
